Bioassay records deposited in PubChem by SRMLSC.
The sample as a whole holds a higher share of hits than the screen did.
bCat KO growth – beta-catenin-lacking colon tumor cell growth suppression; viability, % at 10 µM; 140,000 tested, 1.5% active; AID 818; HCT116 beta-catenin knockout viability, CellTiter-Glo, 60 h; stronger effect = lower value;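 active = viability at or under a set limit, the compound median less 4 SD, cut at about 6% in these data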
Fibroblast inh – blocks proliferation of human lung fibroblasts; LL 47 human lung fibroblast viability, ATP luminescence; stronger effect = lower value; viability, % at 10 µM; 85,000 tested, 1.1% active;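 active = viability at or below 50% in the single dose screen; inactive = viability above 50%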;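 also: compound exposure lasted 72 h before the ATP readout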
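Test system: LL 47 human lung fibroblasts / Incubation: 72 h compound exposure at 37 °C after overnight plating / Technique: luminescent ATP detection, CellTiter-Glo / Compound dosing: 0.1% DMSO in all compound wells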
HCT116 PTEN-null – growth suppressors of cells with PTEN tumor suppressor deletion; viability, % at 10 µM; 140,000 tested, 1.2% active; HCT116 PTEN-null viability, CellTiter-Glo, 60 h; stronger effect = lower value;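 active = viability at or below a set limit, 4 SD under the median of all tested compounds, cut at about 3.7% in these data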;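 also: PTEN knockout HCT116 line with beta catenin targeted HCT116 as companion control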
HUVEC prolif 384 – blocks proliferation of human endothelial cells; HUVEC proliferation, CellTiter-Glo luminescence, 72 h; stronger effect = lower value; viability, % at 10 µM (by protocol); 86,000 tested, 1.1% active; AID 648;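 active = viability at or below 30%; inactive = viability above 30%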
H69AR inhibit – blocks growth of human H69AR lung tumor cells; H69AR lung tumor viability, ATP luminescence, 72 h; stronger effect = lower value; viability, % at 10 µM; 85,000 tested, 6% active; AID 598;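 active = viability at or below 40%; inactive = viability above 40%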;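 also: multidrug resistant small cell line overexpressing MRP-1 efflux transporter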
A number is an active result.

How did Cc1cccc(NC(=O)/C=C/c2cccs2)n1 do in these assays?
bCat KO growth: inactive; HCT116 PTEN-null: inactive

What do the screens show for `Cc1ccc(NC(=O)CSc2nnc([C@@H]3CCCN3C(=O)OC(C)(C)C)o2)c(C)c1`?
bCat KO growth: inactive; Fibroblast inh: inactive; HCT116 PTEN-null: inactive; HUVEC prolif 384: inactive; H69AR inhibit: 35

What do the screens show for `Cc1oc(-c2ccc(Cl)cc2)nc1CN1CCC(C(=O)N2CCc3ccccc3C2)CC1`?
bCat KO growth: inactive; Fibroblast inh: inactive; HCT116 PTEN-null: inactive; HUVEC prolif 384: inactive; H69AR inhibit: 1.3

How did CCc1ccc2[nH]c(=O)c(CN(Cc3ccco3)S(=O)(=O)c3ccc4c(c3)OCCO4)cc2c1 do in these assays?
bCat KO growth: inactive; Fibroblast inh: inactive; HCT116 PTEN-null: inactive; HUVEC prolif 384: inactive; H69AR inhibit: 23

Results for COc1ccc(C2c3c(oc4ccccc4c3=O)C(=O)N2CCN2CCOCC2)cc1OC (centres undefined) ?
Fibroblast inh: inactive; HUVEC prolif 384: inactive; H69AR inhibit: inactive

What do the screens show for `CC(C)(C)NC(=O)c1cnn2c1NC(c1ccc(F)cc1)CC2C(F)(F)F` (centres undefined)?
bCat KO growth: inactive; Fibroblast inh: 33; HCT116 PTEN-null: inactive; HUVEC prolif 384: inactive; H69AR inhibit: inactive

Results for Cc1ccc(-c2nnn(CC(=O)N(c3ccc(F)cc3)C(C(=O)NC(C)(C)C)c3ccco3)n2)o1 (centres undefined) ?
bCat KO growth: inactive; Fibroblast inh: inactive; HCT116 PTEN-null: inactive; HUVEC prolif 384: inactive; H69AR inhibit: 32

What do the screens show for `CCN(CC)CCn1c(=N)n(CCO)c2ccccc21`?
bCat KO growth: inactive; Fibroblast inh: inactive; HCT116 PTEN-null: inactive; HUVEC prolif 384: inactive; H69AR inhibit: inactive

Results for Cc1nc([N+](=O)[O-])c(Br)n1CC(=O)c1ccc(Br)cc1 ?
bCat KO growth: 3.0; Fibroblast inh: 25; HCT116 PTEN-null: inactive; HUVEC prolif 384: inactive; H69AR inhibit: -0.4

What do the screens show for `CCn1c(C)nc2cc(-c3nc4n(n3)Cc3ccccc3-4)ccc21`?
bCat KO growth: inactive; Fibroblast inh: 24; HCT116 PTEN-null: inactive; HUVEC prolif 384: 26; H69AR inhibit: 16

How did COc1cc2c(-c3ccc(O)cc3)nc3c(c(C)nn3-c3ccccc3)c2cc1OC do in these assays?
bCat KO growth: 1.0; HCT116 PTEN-null: 1.2

How did COc1cccc(OC)c1C(=O)Oc1ccc2c(c1)O/C(=C\c1ccncc1)C2=O do in these assays?
bCat KO growth: inactive; HCT116 PTEN-null: inactive

What do the screens show for `CC1=CC(C)(C)Nc2ccc(OC(=O)CCN3C(=O)c4ccccc4C3=O)cc21`?
bCat KO growth: 1.2; HCT116 PTEN-null: 1.5

How did O=C(CSc1ncnc2c1nnn2-c1ccc(F)cc1)N1CCN(c2ccccc2)CC1 do in these assays?
Fibroblast inh: inactive; HUVEC prolif 384: inactive; H69AR inhibit: 27

What do the screens show for `COc1ccc(OC)c(N=CC2=C(O)CC(C)(C)CC2=O)c1`?
bCat KO growth: inactive; Fibroblast inh: inactive; HCT116 PTEN-null: inactive; HUVEC prolif 384: inactive; H69AR inhibit: inactive

What do the screens show for `Cc1cc2c(cc1C)CSC(c1c(O)ccc3ccccc13)SC2`?
bCat KO growth: 4.6; Fibroblast inh: inactive; HCT116 PTEN-null: inactive; HUVEC prolif 384: 1.7; H69AR inhibit: 1.6

Results for CCCCNS(=O)(=O)c1ccc2nc(SCC(=O)Nc3sccc3C#N)[nH]c2c1 ?
bCat KO growth: inactive; Fibroblast inh: inactive; HCT116 PTEN-null: inactive; HUVEC prolif 384: inactive; H69AR inhibit: 21.4

How did COc1ccc(-c2cc(C(=O)O)c3sc(N4CCCCC4)nc3n2)cc1OC do in these assays?
bCat KO growth: inactive; HCT116 PTEN-null: inactive

Results for COc1ccc(C2=Nn3c(nnc3-c3ccncc3)SC2)cc1OC ?
bCat KO growth: inactive; HCT116 PTEN-null: inactive

What do the screens show for `CCCOc1ccc(/C(O)=C2/C(=O)C(=O)N(CCN(C)C)C2c2ccncc2)cc1` (centres undefined)?
Fibroblast inh: inactive; HUVEC prolif 384: inactive; H69AR inhibit: inactive

How did Cc1ccc(-n2c(SCC(=O)Nc3ccc4cn[nH]c4c3)nnc2-c2ccco2)cc1 do in these assays?
bCat KO growth: inactive; Fibroblast inh: inactive; HCT116 PTEN-null: inactive; HUVEC prolif 384: inactive; H69AR inhibit: 31.7

Results for O=C(OCn1ncc(Cl)c(Cl)c1=O)c1cccc(C(F)(F)F)c1 ?
bCat KO growth: inactive; HCT116 PTEN-null: inactive

What do the screens show for `COc1ccc(OCc2nc(N)nc(Nc3ccccc3)n2)cc1`?
bCat KO growth: inactive; Fibroblast inh: inactive; HCT116 PTEN-null: inactive; HUVEC prolif 384: inactive; H69AR inhibit: inactive

How did CC(=O)c1c(C(C)=O)c(C)n(Cc2ccccc2)c1C do in these assays?
bCat KO growth: inactive; Fibroblast inh: inactive; HCT116 PTEN-null: inactive; HUVEC prolif 384: inactive; H69AR inhibit: inactive

How did Cc1cc(C(=O)Nc2sc(C)c(C)c2C#N)c(C)o1 do in these assays?
bCat KO growth: inactive; Fibroblast inh: inactive; HCT116 PTEN-null: inactive; HUVEC prolif 384: inactive; H69AR inhibit: inactive

What do the screens show for `COc1ccc2nc(N=Nc3c(O)ccc4ccccc34)sc2c1`?
bCat KO growth: 5.3; HCT116 PTEN-null: inactive

Results for CCOc1cc(C(=O)N(C)Cc2cc3cc(OC)ccc3[nH]c2=O)cc(OCC)c1OCC ?
bCat KO growth: inactive; Fibroblast inh: inactive; HCT116 PTEN-null: inactive; HUVEC prolif 384: inactive; H69AR inhibit: inactive

How did Cc1ccc(NC(=O)Cc2noc3ccccc23)cc1 do in these assays?
bCat KO growth: inactive; Fibroblast inh: inactive; HCT116 PTEN-null: inactive; HUVEC prolif 384: inactive; H69AR inhibit: inactive

Results for Nc1c(S(=O)(=O)c2cccc(Cl)c2)c2nc3ccccc3nc2n1CCN1CCOCC1 ?
bCat KO growth: inactive; Fibroblast inh: inactive; HCT116 PTEN-null: inactive; HUVEC prolif 384: inactive; H69AR inhibit: inactive

What do the screens show for `CCCCOC(=O)Cn1c(=N)n(CCN2CCOCC2)c2ccccc21`?
Fibroblast inh: inactive; HUVEC prolif 384: inactive; H69AR inhibit: inactive

What do the screens show for `Cc1nc(Cl)c(C(=O)NC(=O)Nc2cccc(C(F)(F)F)c2)c(C)c1[N+](=O)[O-]`?
bCat KO growth: inactive; Fibroblast inh: inactive; HCT116 PTEN-null: inactive; HUVEC prolif 384: inactive; H69AR inhibit: 6.7

What do the screens show for `COC(=O)CNC(=O)CSc1nnc(-c2ccc(OC)cc2)n1CC(C)C`?
bCat KO growth: inactive; Fibroblast inh: inactive; HCT116 PTEN-null: inactive; HUVEC prolif 384: inactive; H69AR inhibit: inactive

Results for Brc1ccc(-c2nc(N/N=C/c3cccnc3)c3ccccc3n2)cc1 ?
bCat KO growth: inactive; Fibroblast inh: inactive; HCT116 PTEN-null: inactive; HUVEC prolif 384: inactive; H69AR inhibit: 10.6

How did Cc1cc(NC(=O)COC(=O)C2CCN(S(=O)(=O)c3c(Cl)cccc3Cl)CC2)no1 do in these assays?
bCat KO growth: inactive; Fibroblast inh: inactive; HCT116 PTEN-null: inactive; HUVEC prolif 384: inactive; H69AR inhibit: inactive

Results for O=C(Nc1ccc2c(c1)CCC2)c1cnn2c1NC(c1ccco1)CC2C(F)(F)F (centres undefined) ?
bCat KO growth: inactive; Fibroblast inh: 37; HCT116 PTEN-null: inactive; HUVEC prolif 384: inactive; H69AR inhibit: 30

What do the screens show for `O=C(CO/N=C/c1cccc([N+](=O)[O-])c1)NC1CCCCCC1`?
bCat KO growth: inactive; HCT116 PTEN-null: inactive

Results for Cc1ccc(OCc2nnc(SCC(=O)Nc3cccc4ccccc34)n2-c2ccccc2)cc1 ?
bCat KO growth: inactive; Fibroblast inh: 4.2; HCT116 PTEN-null: inactive; HUVEC prolif 384: inactive; H69AR inhibit: 18.3

Results for Cc1cc(N2CCCCC2)n2ncc(-c3ccc(Cl)cc3)c2n1 ?
bCat KO growth: inactive; Fibroblast inh: inactive; HCT116 PTEN-null: inactive; HUVEC prolif 384: inactive; H69AR inhibit: inactive

How did COc1ccc(Nc2oc(COc3ccccc3F)nc2C#N)cc1 do in these assays?
bCat KO growth: inactive; Fibroblast inh: inactive; HCT116 PTEN-null: inactive; HUVEC prolif 384: inactive; H69AR inhibit: 5.4

What do the screens show for `CC(C)Sc1nc(SCC(=O)NCc2ccco2)c2c3c(sc2n1)COC(C)(C)C3`?
bCat KO growth: inactive; Fibroblast inh: inactive; HCT116 PTEN-null: inactive; HUVEC prolif 384: inactive; H69AR inhibit: 34
